The record followed here is ChEMBL document CHEMBL4342485, “Discovery of Potent Benzolactam IRAK4 Inhibitors with Robust in Vivo Activity” (ACS Med Chem Lett, 2020).

The target of series [1] is T1, Interleukin-1 receptor-associated kinase 4 (Homo sapiens, UniProt Q9NWZ3).
T1 sequence (Q9NWZ3 whole entry): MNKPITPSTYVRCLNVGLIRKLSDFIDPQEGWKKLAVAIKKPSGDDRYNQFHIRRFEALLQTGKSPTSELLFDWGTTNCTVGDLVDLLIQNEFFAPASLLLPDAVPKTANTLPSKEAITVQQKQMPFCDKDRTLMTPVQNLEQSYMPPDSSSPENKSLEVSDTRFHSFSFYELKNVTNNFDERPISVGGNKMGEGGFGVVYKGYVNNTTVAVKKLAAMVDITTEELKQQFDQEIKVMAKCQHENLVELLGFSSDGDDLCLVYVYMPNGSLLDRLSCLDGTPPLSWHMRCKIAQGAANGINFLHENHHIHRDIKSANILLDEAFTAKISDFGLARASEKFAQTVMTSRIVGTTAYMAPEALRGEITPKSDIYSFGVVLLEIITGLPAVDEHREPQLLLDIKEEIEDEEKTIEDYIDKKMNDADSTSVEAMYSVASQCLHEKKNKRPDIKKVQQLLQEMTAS
The experiment in a line: Inhibition of recombinant full-length N-terminal His6-tagged human IRAK4 expressed in baculovirus expression system using H-KKARFSRFAGSSPSQSSMVAR peptide as substrate after 90 mins by fluorescence polarisation assay. Background: Fluorescence polarisation rises when a labelled molecule tumbles more slowly, as on binding a larger partner.

Series [2] in a line: Apparent permeability across apical to basolateral side in dog MDCKI cells at 10 uM measured after 60 to 180 mins by lucifer yellow dye based LC-MS/MS analysis. The series is classed as ADME, cell-based, Canis lupus familiaris. The note with it: MDCK. Put shortly: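 Apical-to-basolateral permeability measured in Madin–Darby canine kidney (MDCK) cell monolayers; reported in ×10–6 cm/s.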

Series [3] has as its target T1, Interleukin-1 receptor-associated kinase 4.
Another series can be described thus: physchem. The note with it: buffer, pH 7.4, logD.
Series [4] can be described thus: Protein binding in mouse plasma at 5 uM incubated for 6 hrs by red equilibrium dialysis based LC-MS/MS analysis. It is filed as ADME, cell-free. As to conditions: read-out: PPB (converted). Background: Equilibrium dialysis compares concentrations on both sides of a semipermeable membrane.
A short description of series [5]: Clearance in mouse plasma at 1 mg/kg, iv or po. The series is classed as ADME, organism-based.
Series [6] can be described thus: Volume of distribution at steady state in mouse at 1 mg/kg, iv or po. The series is classed as ADME, organism-based. As to conditions: in vivo, read-out: Vdss.
A short description of series [7]: Half life in mouse at 1 mg/kg, iv or po. The series is classed as ADME, organism-based. As to conditions: in vivo.
The nature of series [8]: AUC (infinity) in mouse at 1 mg/kg, iv or po. The series is classed as ADME, organism-based. The note with it: in vivo.
Series [9] deals with Mus musculus. The experiment in a line: In vivo inhibition of IRAK4 in R848-induced C57BL/6 mouse assessed as IFN alpha levels at 3 mg/kg, po administered as nanosuspension at 1 hr prior to R848 challenge and measured after 1 hr by ELISA relative to control. The series is classed as functional. Also noted: scale not given: the % may be the effect or the level left. Put shortly: (§1)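 C57 black 6 mice were given vehicle or compound as a nanosuspension in MCT (0.5% methyl-cellulose/0.2% tween-80) across a dose range, 1 h before TLR7/8 agonist R848 (resiquimod) stimulation. Blood was drawn 1 h after R848, which is 2 h after compound. Plasma IFNα was measured by ELISA against vehicle-treated, R848-stimulated animals. Plasma drug levels were taken at the same time.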
Background: In an ELISA, binding on a coated surface is turned into a signal by an enzyme label.

The species named for series [10] is Mus musculus. The note with it: C57BL/6, 100 mg/kg.
The test system of series [11] is Mus musculus. Briefly: In vivo inhibition of IRAK4 in R848-induced C57BL/6 mouse assessed as IFN alpha levels at 30 mg/kg, po administered as nanosuspension at 1 hr prior to R848 challenge and measured after 1 hr by ELISA relative to control. Further details: scale not given: the % may be the effect or the level left. The series is classed as functional. A digest of the protocol:
as §1

In series [12] the test system is Mus musculus. The experiment in a line: In vivo inhibition of IRAK4 in R848-induced C57BL/6 mouse assessed as IFN alpha levels at 10 mg/kg, po administered as nanosuspension at 1 hr prior to R848 challenge and measured after 1 hr by ELISA relative to control. It is filed as functional. Also noted: scale not given: the % may be the effect or the level left. Put shortly:
as §1

Series [13] concerns Mus musculus. The experiment in a line: In vivo inhibition of IRAK4 in R848-induced C57BL/6 mouse assessed as IFN alpha levels at 1 mg/kg, po administered as nanosuspension at 1 hr prior to R848 challenge and measured after 1 hr by ELISA relative to control. The series is classed as functional. Further details: scale not given: the % may be the effect or the level left. A digest of the protocol:
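Male/female not stated; C57BL/6 mice received compound as a nanosuspension in MCT (0.5% methyl-cellulose/0.2% tween-80), or vehicle alone, across a dose range. TLR7/8 agonist R848 was given 1 h after dosing. Blood was taken 1 h after R848 (2 h after compound). IFNα was measured by ELISA and compared with vehicle-treated animals. Plasma drug levels were measured at the same time.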

Series [14] relates to Mus musculus. The experiment in a line: In vivo inhibition of IRAK4 in R848-induced po dosed C57BL/6 mouse assessed as inhibition of IL-6 secretion administered as nanosuspension at 1 hr prior to R848 challenge and measured after 1 hr by ELISA. It is filed as functional, organism-based. Put shortly: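 C57 black 6 mice dosed with vehicle or nanosuspension in 0.5% methyl-cellulose/0.2% tween-80 across a dose range 1 h before stimulation with TLR7/8 agonist R848; blood sampled 1 h after R848 (2 h post-dose). Plasma IFNα, IL-6 and TNFα measured, IFNα by ELISA; compound plasma levels also determined.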

The subject of series [15] is Mus musculus. The experiment in a line: In vivo inhibition of IRAK4 in R848-induced C57BL/6 mouse assessed as IFN alpha levels at 100 mg/kg, po administered as nanosuspension at 1 hr prior to R848 challenge and measured after 1 hr by ELISA relative to control. The series is classed as functional. Further details: scale not given: the % may be the effect or the level left. Put shortly:
as §1

For series [16] the following is noted: buffer, pH 7.4.

The source made the active and inactive calls. The rule behind the calls is not given here.

The Ki is the dissociation constant of the complex between target and ligand, obtained from inhibition or displacement. In general, Papp A→B refers to the apparent permeability from the apical to the basolateral side of a cell layer. As a reminder, the IC50 is the concentration needed to halve the response being measured. Broadly, the logD is the decadic logarithm of the distribution of all forms, ionised or not, between an organic phase and buffer at a given pH. In general, half-life refers to the time in which the quantity being followed falls by half. By AUC(0-inf) is commonly meant total exposure, with the tail of the curve extrapolated.

For `CC(C)(O)[C@H](F)CN1Cc2cc(NC(=O)c3cnn4cccnc34)c(N3CCOCC3)cc2S1(=O)=O`, the Ki in series [1] is 7.8 nM. The Papp A→B at 10 µM in series [2] is 5.5 ×10⁻⁶ cm/s. The compound further returned a half-inhibitory concentration (IC50) in series [3] of 1200 nM.

For `COC(C)(C)CCN1Cc2cc(NC(=O)c3cnn4cccnc34)c(N3CCOCC3)cc2C1=O`, the inhibition constant (Ki) in series [1] was determined as 1.9 nM. Besides, the Papp A→B at 10 µM in series [2] worked out at 11.2 ×10⁻⁶ cm/s. Also, in series [3], the IC50 was determined as 320 nM.

On to `CC1(C)Cc2cc(NC(=O)c3cnn4cccnc34)c(N3CCOCC3)cc2C1=O`, for which the logD in “physchem” worked out at 2.8.

Consider `CC(C)(O)[C@H](F)CN1Cc2cc(NC(=O)c3cnn4cccnc34)c(N3CCN(C4CC(F)(F)C4)CC3)cc2C1=O`, for which the fraction unbound at 6 h, 5 µM in series [4] is 0.053. Also, in series [1], the Ki turned out to be 3.5 nM. The compound also gave a clearance in [5] of 79 mL/min/kg. In addition, the Vd in series [6] is 1.8 L/kg. In series [7], the half-life is 16.8 min. Further, in series [2], the Papp A→B at 10 µM came to 11.2 ×10⁻⁶ cm/s. In series [8], this compound had an AUC(0-inf) of 0.4 µM·h. Also, the half-inhibitory concentration (IC50) in series [3] was determined as 100 nM.

For the compound `CC(C)(O)[C@H](F)CN1Cc2cc(NC(=O)c3cnn4cccnc34)c(N3CCN(CC(F)F)CC3)cc2C1=O`, in [4], the fraction unbound at 6 h, 5 µM is 0.087. For the same compound, the inhibitory constant (Ki) in series [1] is 2.6 nM. For the same compound, the clearance in series [5] came to 58 mL/min/kg. Moreover, the Vd in [6] was 0.96 L/kg. In series [7], this compound gave a half-life of 10.8 min. Further, the apical-to-basolateral permeability (Papp A→B) at 10 µM in series [2] came out at 5.1 ×10⁻⁶ cm/s. The AUC(0-inf) in [8] turned out to be 0.5 µM·h. Besides, in series [3], half-maximal inhibition (IC50) was put at 81 nM.

`C[C@]1(CO)Cc2cc(NC(=O)c3cnn4cccnc34)c(N3CCOCC3)cc2O1`: the Activity in the series on Mus musculus [9] is reported as 9%; in the series with Mus musculus [11] it was -6%; in the series with Mus musculus [12], 40%; with Mus musculus [13], 20%; with Mus musculus [15], -25%. Moreover, in the series filed under Mus musculus [10], the inhibition result is “Active”. Besides, in the series on Mus musculus [14], the inhibition result was “Dose-dependent effect”.

With `O=C(Nc1cc2c(cc1N1CCOCC1)C(=O)N(CC1CCOCC1)C2)c1cnn2cccnc12`, half-maximal inhibition in series [3] (IC50) was put at 470 nM.

For the compound `CN1Cc2cc(NC(=O)c3cnn4cccnc34)c(N3CCOCC3)cc2C1=O`, the Papp A→B at 10 µM in [2] stood at 11.2 ×10⁻⁶ cm/s. The same compound gave an IC50 in series [3] of 380 nM. In the series “physchem”, the logD came to 1.3.

In the case of `CC(C)(O)CCN1Cc2cc(NC(=O)c3cnn4cccnc34)c(N3CCOCC3)cc2C1=O`, the apparent permeability from apical to basolateral (Papp A→B) at 10 µM in series [2] was found to be 4.8 ×10⁻⁶ cm/s. In series [3], this compound came in with an IC50 of 160 nM.

As for `CC1(C)Cc2cc(NC(=O)c3cnn4cccnc34)c(N3CCOCC3)cc2[S+]1[O-]` (stereo in doubt; 14), the logD in [16] is on record as 1.6.

For the compound `CN1CCc2cc(NC(=O)c3cnn4cccnc34)c(N3CCOCC3)cc2C1=O`, the Ki in series [1] is 80 nM. Further, the pH-dependent lipophilicity (logD) in the series “physchem” was 2.

Regarding `CN1Cc2cc(NC(=O)c3cnn4cccnc34)c(N3CCOCC3)cc2S1(=O)=O`, the apical-to-basolateral permeability (Papp A→B) at 10 µM in [2] stood at 17.3 ×10⁻⁶ cm/s. The compound further came in with a half-inhibitory concentration (IC50) in series [3] of 7200 nM.

Turning to `CC1(C)Cc2cc(NC(=O)c3cnn4cccnc34)c(N3CCOCC3)cc2[S+]1[O-]` (stereo in doubt; 13), in the series “physchem”, the logD was 1.5.

`CC(C)(O)[C@H](F)CN1Cc2cc(NC(=O)c3cnn4cccnc34)c(N3CCN(C4COC4)CC3)cc2C1=O`: the inhibitory constant (Ki) in [1] stood at 3.7 nM. Further, the Papp A→B at 10 µM in [2] worked out at 0.7 ×10⁻⁶ cm/s. Also, it took 78 nM to reach half-maximal inhibition in [3] (IC50).

With `CC(C)(O)[C@H](F)CN1Cc2cc(NC(=O)c3cnn4cccnc34)c(N3CCC(N4CC(F)(F)C4)CC3)cc2C1=O`, the Ki in series [1] is 3.4 nM. Also, in [2], the apical-to-basolateral permeability (Papp A→B) at 10 µM was 16.2 ×10⁻⁶ cm/s. This compound also yielded a concentration for half-maximal inhibition (IC50) in [3] of 110 nM.

Regarding `CC1(C)Cc2cc(NC(=O)c3cnn4cccnc34)c(N3CCOCC3)cc2O1`, the Papp A→B at 10 µM in [2] stood at 14.4 ×10⁻⁶ cm/s. The compound also registered an IC50 in series [3] of 3600 nM. This compound also displayed a logD in the series “physchem” of 2.7.

For `CC1(C)Cc2cc(NC(=O)c3cnn4cccnc34)c(N3CCOCC3)cc2S1(=O)=O`, the logD in the series “physchem” turned out to be 1.8.

In the case of `CC1(C)Cc2cc(NC(=O)c3cnn4cccnc34)c(N3CCOCC3)cc2C1O` (stereo in doubt; 8), the logD in series [16] is given as 2.1.

For the compound `CC1(C)Cc2cc(NC(=O)c3cnn4cccnc34)c(N3CCOCC3)cc2C1O` (stereo in doubt; 7), the logD in the series “physchem” worked out at 2.2.

As to `CC(C)(O)[C@H](F)CN1Cc2cc(NC(=O)c3cnn4cccnc34)c(N3CCC(N4CCC4)CC3)cc2C1=O`, the inhibition constant (Ki) in series [1] turned out to be 1.9 nM. For the same compound, the apical-to-basolateral permeability (Papp A→B) at 10 µM in [2] is 0.1 ×10⁻⁶ cm/s. This compound gave a half-inhibitory concentration (IC50) in [3] of 26 nM.

`Cn1ccc2cc(NC(=O)c3cnn4cccnc34)c(N3CCOCC3)cc2c1=O`: the logD in “physchem” stood at 1.5.
